Laboratory results taken from ChEMBL document CHEMBL1156846, “Remote functionalization of SCH 39166: discovery of potent and selective benzazepine dopamine D1 receptor antagonists” (Bioorg Med Chem Lett, 2010).

Tests used:
D(1A) dopamine receptor = D(1A) dopamine receptor (Homo sapiens, UniProt P21728); assay: Displacement of [3H]SCh23390 from dopamine D1 receptor expressed in mouse LTK cells by scintillation counting; format: cell-based
D(2) dopamine receptor = D(2) dopamine receptor (Homo sapiens, UniProt P14416); assay: Displacement of [3H]methylspiperon from dopamine D2 receptor expressed in mouse LTK cells by scintillation counting; format: cell-based
D(4) dopamine receptor = biological target: T1, D(4) dopamine receptor (Homo sapiens, UniProt P21917); assay: Displacement of radioligand from dopamine D4 receptor expressed in mouse LTK cells by scintillation counting; format: cell-based
T1 sequence (P21917 whole entry): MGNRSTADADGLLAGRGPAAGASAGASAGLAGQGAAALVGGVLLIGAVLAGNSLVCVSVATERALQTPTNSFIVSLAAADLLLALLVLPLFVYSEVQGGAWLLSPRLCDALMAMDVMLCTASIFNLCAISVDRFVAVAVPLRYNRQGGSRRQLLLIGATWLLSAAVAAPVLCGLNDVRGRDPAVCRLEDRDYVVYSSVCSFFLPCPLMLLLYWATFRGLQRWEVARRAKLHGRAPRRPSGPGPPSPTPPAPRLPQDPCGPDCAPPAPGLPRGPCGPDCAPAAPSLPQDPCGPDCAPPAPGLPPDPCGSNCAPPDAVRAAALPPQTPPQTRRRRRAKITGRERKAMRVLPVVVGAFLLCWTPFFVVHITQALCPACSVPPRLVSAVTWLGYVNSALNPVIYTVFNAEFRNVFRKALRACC
Summary of the method: (§1)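 Ki came from equilibrium radioligand binding. Bound and free radioligand were separated by rapid filtration, and bound counts were measured by liquid scintillation. Standard error was 10%, and assay-to-assay variability was under twofold.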

D(1B) dopamine receptor = D(1B) dopamine receptor (Homo sapiens, UniProt P21918); assay: Displacement of radioligand from dopamine D5 receptor expressed in mouse LTK cells by scintillation counting; format: cell-based; summary of the method: as §1
[1] = Tmax in Sprague-Dawley rat at 10 mg/kg, po; format: ADME, organism-based; parameters: dose 10 mg/kg, route oral; details: in vivo
Summary of the method: (§2)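 Two male Sprague–Dawley rats received 10 mg/kg orally under a cassette-accelerated rapid rat protocol. Blood was sampled at several time points, and values came from pooled samples. […] Individual plasma levels were generally within ±25% of the average.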

Rattus norvegicus = assay: AUC (0 to 6 hrs) in Sprague-Dawley rat at 10 mg/kg, po; format: ADME, organism-based, Plasma; parameters: time < 6 hr, dose 10 mg/kg, route oral; details: in vivo; summary of the method: as §2
[2] = Cmax in Sprague-Dawley rat at 10 mg/kg, po; format: ADME, organism-based; parameters: dose 10 mg/kg, route oral; details: in vivo; summary of the method: as §2

D(2) dopamine receptor, sequence (P14416 whole entry): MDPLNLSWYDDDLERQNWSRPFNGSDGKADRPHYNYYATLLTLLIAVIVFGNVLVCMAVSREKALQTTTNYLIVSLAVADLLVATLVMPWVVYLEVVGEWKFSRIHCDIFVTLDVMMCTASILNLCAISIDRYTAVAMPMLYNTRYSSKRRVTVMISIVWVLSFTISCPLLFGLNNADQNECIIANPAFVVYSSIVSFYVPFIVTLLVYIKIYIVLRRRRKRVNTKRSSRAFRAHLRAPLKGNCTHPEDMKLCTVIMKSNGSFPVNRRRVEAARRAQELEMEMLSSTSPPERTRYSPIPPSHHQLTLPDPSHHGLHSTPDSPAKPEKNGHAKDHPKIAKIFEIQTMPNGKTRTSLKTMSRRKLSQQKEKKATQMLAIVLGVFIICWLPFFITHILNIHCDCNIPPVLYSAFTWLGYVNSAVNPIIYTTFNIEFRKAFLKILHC
D(1A) dopamine receptor, sequence (P21728 whole entry): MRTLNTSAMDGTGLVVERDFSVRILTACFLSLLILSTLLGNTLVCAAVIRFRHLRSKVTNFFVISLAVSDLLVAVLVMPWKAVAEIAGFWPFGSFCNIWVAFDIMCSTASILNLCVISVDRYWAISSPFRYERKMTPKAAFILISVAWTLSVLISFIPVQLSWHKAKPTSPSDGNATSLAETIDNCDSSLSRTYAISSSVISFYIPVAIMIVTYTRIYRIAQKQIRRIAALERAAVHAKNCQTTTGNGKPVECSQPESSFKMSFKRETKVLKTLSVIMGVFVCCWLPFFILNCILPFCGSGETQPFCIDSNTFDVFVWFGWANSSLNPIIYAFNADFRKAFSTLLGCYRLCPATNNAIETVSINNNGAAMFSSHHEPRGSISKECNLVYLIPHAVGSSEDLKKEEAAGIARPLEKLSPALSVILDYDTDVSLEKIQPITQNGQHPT
D(1B) dopamine receptor, sequence (P21918 whole entry): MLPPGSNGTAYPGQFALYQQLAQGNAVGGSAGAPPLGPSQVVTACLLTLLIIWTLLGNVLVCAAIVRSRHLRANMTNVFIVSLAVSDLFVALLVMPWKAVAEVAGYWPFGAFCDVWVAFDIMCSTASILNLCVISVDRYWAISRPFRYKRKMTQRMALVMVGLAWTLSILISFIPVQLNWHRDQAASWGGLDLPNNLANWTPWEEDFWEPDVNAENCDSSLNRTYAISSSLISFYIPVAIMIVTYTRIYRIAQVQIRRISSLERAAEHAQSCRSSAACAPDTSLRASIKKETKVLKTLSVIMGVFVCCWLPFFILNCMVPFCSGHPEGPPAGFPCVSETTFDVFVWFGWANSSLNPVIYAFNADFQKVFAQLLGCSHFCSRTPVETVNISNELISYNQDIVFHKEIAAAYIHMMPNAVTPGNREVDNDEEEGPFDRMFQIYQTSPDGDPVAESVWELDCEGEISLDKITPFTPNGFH

| Ki (D(1A) dopamine receptor) [nM] | Ki (D(2) dopamine receptor) [nM] | Ki (D(4) dopamine receptor) [nM] | Ki (D(1B) dopamine receptor) [nM] | Tmax [1] [h] | AUC (Rattus norvegicus) [µg·h/mL] | Cmax [2] [ng/mL] | SMILES |
| --- | --- | --- | --- | --- | --- | --- | --- |
| 0.4 | 223 | – | – | – | – | – | CN1CCc2cc(Cl)c(O)cc2[C@H]2c3cccc(-c4cccc(F)c4)c3CC[C@@H]21 |
| 2.6 | 1370 | 5970 | 3.3 | – | – | – | CN1CCc2cc(Cl)c(O)cc2[C@H]2c3cccc(C=O)c3CC[C@@H]21 |
| 0.7 | 89 | – | – | – | – | – | CN1CCc2cc(Cl)c(O)cc2[C@H]2c3cccc(-c4ccc(CO)cc4)c3CC[C@@H]21 |
| 2.3 | 923 | 4830 | 3.7 | – | – | – | COC(=O)c1cccc2c1CC[C@H]1[C@H]2c2cc(O)c(Cl)cc2CCN1C |
| – | 79 | – | – | – | – | – | CN1CCc2cc(Cl)c(O)cc2[C@H]2c3cccc(-c4ccccc4)c3CC[C@@H]21 |
| – | 756 | 5060 | 10.5 | 0.5 | 75 | 43 | CN1CCc2cc(Cl)c(O)cc2[C@H]2c3cccc(-c4ccncc4)c3CC[C@@H]21 |
| 0.2 | 69 | 8340 | 2.5 | – | – | – | CN1CCc2cc(Cl)c(O)cc2[C@H]2c3cccc(/C=N/OCc4ccccc4)c3CC[C@@H]21 |
| 2 | 1650 | 6280 | 7.4 | – | – | – | CN1CCc2cc(Cl)c(O)cc2[C@H]2c3cccc(CO)c3CC[C@@H]21 |
| 0.7 | 12 | – | – | – | – | – | CN(C)c1ccc(-c2cccc3c2CC[C@H]2[C@H]3c3cc(O)c(Cl)cc3CCN2C)cc1 |
| 0.7 | 550 | 10000 | 6.2 | 2 | 76 | 18 | COc1ccc(-c2cccc3c2CC[C@H]2[C@H]3c3cc(O)c(Cl)cc3CCN2C)cc1 |
| 2.3 | 1610 | – | – | – | – | – | CN1CCc2cc(Cl)c(O)cc2[C@H]2c3cccc(-c4cccc(OC(F)(F)F)c4)c3CC[C@H]21 |
| – | 93 | 10000 | 1.9 | 2 | 353 | 90 | CN1CCc2cc(Cl)c(O)cc2[C@H]2c3cccc(-c4cccs4)c3CC[C@@H]21 |
| 38 | 420 | – | – | – | – | – | CN1CCc2cc(Cl)c(O)cc2[C@H]2c3cccc(C(=O)O)c3CC[C@@H]21 |
| 0.6 | 584 | 10000 | 3.4 | – | – | – | CN1CCc2cc(Cl)c(O)cc2[C@H]2c3cccc(-c4cccc(C#N)c4)c3CC[C@@H]21 |
| 0.6 | 51 | – | – | – | – | – | CN1CCc2cc(Cl)c(O)cc2[C@H]2c3cccc(-c4ccc5[nH]ccc5c4)c3CC[C@@H]21 |
| 3.1 | 1370 | 10000 | 26.9 | – | – | – | CN1CCc2cc(Cl)c(O)cc2[C@H]2c3cccc(N4CCCC4=O)c3CC[C@@H]21 |
| 1.8 | 217 | 5890 | 10 | – | – | – | CCO/N=C/c1cccc2c1CC[C@H]1[C@H]2c2cc(O)c(Cl)cc2CCN1C |
| 0.9 | 312 | – | – | – | – | – | CN1CCc2cc(Cl)c(O)cc2[C@H]2c3cccc(-c4cc(F)cc(F)c4)c3CC[C@@H]21 |
| 1.6 | 882 | 4370 | 3.3 | – | – | – | CN1CCc2cc(Cl)c(O)cc2[C@H]2c3cccc(/C=N/O)c3CC[C@@H]21 |
| 4.4 | 483 | 7510 | 22 | – | – | – | CO/N=C/c1cccc2c1CC[C@H]1[C@H]2c2cc(O)c(Cl)cc2CCN1C |
| 0.6 | 618 | 10000 | 4.7 | – | – | – | CN1CCc2cc(Cl)c(O)cc2[C@H]2c3cccc(-c4cccc([N+](=O)[O-])c4)c3CC[C@@H]21 |
| 1 | 124 | 10000 | 2.1 | – | – | – | CN1CCc2cc(Cl)c(O)cc2[C@H]2c3cccc(/C=N/Oc4ccccc4)c3CC[C@@H]21 |
| 2.8 | 1330 | 10000 | 89 | – | – | – | CN1CCc2cc(Cl)c(O)cc2[C@H]2c3cccc(C#N)c3CC[C@@H]21 |
| 3 | 1690 | 10000 | 7.5 | – | – | – | CN1CCc2cc(Cl)c(O)cc2[C@H]2c3cccc(Br)c3CC[C@@H]21 |

| SMILES | Ki (D(1A) dopamine receptor) [nM] | Ki (D(2) dopamine receptor) [nM] | Ki (D(4) dopamine receptor) [nM] | Ki (D(1B) dopamine receptor) [nM] | Tmax [1] [h] | AUC (Rattus norvegicus) [µg·h/mL] | Cmax [2] [ng/mL] |
| --- | --- | --- | --- | --- | --- | --- | --- |
| CN1CCc2cc(Cl)c(O)cc2[C@H]2c3cccc(O)c3CC[C@@H]21 | – | 440 | 3990 | 1.4 | – | – | – |
| CN1CCc2cc(Cl)c(O)cc2[C@H]2c3ccccc3CC[C@@H]21 [ECOPIPAM] | – | – | 5520 | 2 | – | 156 | – |
